In ChEMBL document CHEMBL3797089, “Morusin Induces TRAIL Sensitization by Regulating EGFR and DR5 in Human Glioblastoma Cells” (J Nat Prod, 2016):
Active and inactive are the calls of the source. The calls are words filed in the database; no cut-off is given here.

What was measured:
[1] = Reduction of XIAP mRNA expression in human U87MG cells at 25 uM by RT-qPCR analysis; assay type: functional, cell-based; conditions: U-87MG ATCC, TDE = time-dependent effect
Procedure, shortened: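 U87MG cells were exposed to 25 μM morusin over a time course. Total RNA (1 μg) was reverse transcribed, and XIAP and survivin transcripts were measured by RT-qPCR against GAPDH. Results are mean ± SD from at least three independent experiments.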

LN-18 [2] = experiment: Induction of DR5 expression in human LN18 cells after 24 hrs by Western blot analysis; assay type: functional, cell-based
Procedure, shortened: (§1)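 Cells exposed to a range of morusin concentrations for 24 h. Cell extracts immunoblotted for DR4, DR5, DcR1 and DcR2, with β-actin as internal control and HRP-conjugated secondary antibodies (1:5000).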

U373 MG [3] = experiment: Induction of DR4 expression in human U373MG cells at 25 uM after 24 hrs by FITC-conjugated flow cytometric analysis; assay type: functional, cell-based; conditions: U-373MG ATCC
Procedure, shortened: (§2)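 Cells given 25 μM morusin for 24 h, then stained on ice for 30 min with 0.5 μg/mL FITC-conjugated anti-DR4, anti-DR5 or isotype IgG in FACS buffer. Surface expression read by flow cytometry.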

[4] = Reduction of PDGFR expression in human U373MG cells at 25 uM after 24 hrs by Western blot analysis; assay type: functional, cell-based; conditions: U-373MG ATCC
Procedure, shortened: (§3)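 LN18, U87MG, T98G, U251MG and U373MG glioblastoma cells were exposed to morusin for 24 h. Cells were maintained in DMEM, MEM or RPMI with 10% FBS at 37 °C and 5% CO2. Whole-cell lysates were Western blotted for receptor proteins, with β-actin as internal control.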

U-87 MG [5] = experiment: Induction of DR4 expression in human U87MG cells at 25 uM after 24 hrs by FITC-conjugated flow cytometric analysis; assay type: functional, cell-based; conditions: U-87MG ATCC; procedure, shortened: as §2
LN-18 [6] = experiment: Effect on DcR2 expression in human LN18 cells upto 25 uM after 24 hrs by Western blot analysis; assay type: functional, cell-based; procedure, shortened: as §1
[7] = Cytotoxicity against human U87MG cells transfected DR5 siRNA assessed as cell death after 24 hrs by MTT assay in presence of TRAIL; assay type: functional, U-87MG ATCC
Procedure, shortened: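 U87MG cells were transiently transfected with scrambled control or DR5 siRNA by lipofection. At 48 h after transfection they were cotreated with TRAIL at 50 ng/mL and test compound at 20 μM for 24 h. Viability was read by MTT: 1 mg/mL for 2 h at 37 °C, lysis overnight, OD at 570 nm. Data are mean ± SD from ≥3 independent experiments.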

U-87 MG [8] = experiment: Induction of DR5 mRNA expression in human U87MG cells at 25 uM after 24 hrs by RT-qPCR analysis; assay type: functional, cell-based; conditions: U-87MG ATCC
Procedure, shortened: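 U87MG held at 25 μM morusin for the times indicated. Total RNA extracted; 1 μg reverse transcribed; DR5 mRNA measured by RT-qPCR against GAPDH. Mean ± SD.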

U-87 MG [9] = experiment: Induction of apoptosis in human U87MG cells assessed as increase in cleaved caspase 8 levels at 2.5 uM after 24 hrs by Western blot analysis in presence of TRAIL; assay type: functional, cell-based; conditions: U-87MG ATCC
Procedure, shortened: (§4)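 U87MG and T98G given TRAIL 25 ng/mL plus morusin 2.5 μM together for 24 h; single-agent arms used TRAIL 50 ng/mL or morusin 5 μM. Lysates immunoblotted for cleaved caspase 3, 8, 9 and cleaved PARP, with β-actin as internal control.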

[10] = Reduction of EGFR expression in human U373MG cells at 25 uM after 24 hrs by Western blot analysis; assay type: functional, cell-based; conditions: U-373MG ATCC; procedure, shortened: as §3
[11] = target: Signal transducer and activator of transcription 3 (Homo sapiens) (UniProt P40763); experiment: Inhibition of STAT3 phosphorylation in human U373MG cells measured up to 25 uM after 24 hrs by Western blot analysis; assay type: cell-based; conditions: U-373MG ATCC
Procedure, shortened: (§5)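 Cells grown in MEM (U87MG) or RPMI (U373MG) with 10% FBS, 5% CO2, 37 °C. Treated for 24 h with the indicated concentrations of morusin (DMSO stock). Whole-cell lysates immunoblotted for phosphorylated and total proteins, with β-actin as internal control.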

[12] = Reduction of survivin mRNA expression in human U87MG cells after 24 hrs by RT-qPCR analysis; assay type: functional, cell-based; conditions: U-87MG ATCC
Procedure, shortened: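 U87MG cells were treated with graded morusin for 24 h. Total RNA was extracted with TRI Reagent, and 1 μg was reverse transcribed. XIAP and survivin mRNA were quantified by RT-qPCR, normalized to GAPDH. Results are mean ± SD from at least three independent experiments; unpaired t-test.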

T98G [13] = experiment: Reduction of PDGFR expression in human T98G cells at 25 uM after 24 hrs by Western blot analysis; assay type: functional, cell-based; procedure, shortened: as §3
U373 MG [14] = experiment: Effect on cIAP1 expression in human U373MG cells at 12 to 25 uM after 24 hrs by Western blot analysis; assay type: functional, cell-based; conditions: U-373MG ATCC
Procedure, shortened: (§6)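 U87MG and U373MG exposed to a range of morusin concentrations for 24 h. Whole-cell extracts immunoblotted for cIAP1, with β-actin as internal control.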

[15] = Reduction of survivin expression in human U373MG cells at 25 uM by Western blot analysis; assay type: functional, cell-based; conditions: U-373MG ATCC, TDE = time-dependent effect
Procedure, shortened: (§7)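 Time course: U87MG and U373MG cells were exposed to 25 μM morusin for the indicated times. Whole-cell extracts were Western blotted, with β-actin as internal control.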

U-251 = experiment: Induction of DR5 expression in human U251MG cells after 24 hrs by Western blot analysis; assay type: functional, cell-based; procedure, shortened: as §1
[16] = target: Epidermal growth factor receptor (Homo sapiens) (UniProt P00533); experiment: Inhibition of EGFR phosphorylation in human U87MG cells measured up to 25 uM after 24 hrs by Western blot analysis; assay type: cell-based; conditions: U-87MG ATCC; procedure, shortened: as §5
T98G [17] = experiment: Induction of apoptosis in human T98G cells assessed as increase in cleaved caspase 9 levels at 2.5 uM after 24 hrs by Western blot analysis in presence of TRAIL; assay type: functional, cell-based; procedure, shortened: as §4
U-87 MG [18] = experiment: Induction of DR5 expression in human U87MG cells after 24 hrs by Western blot analysis; assay type: functional, cell-based; conditions: U-87MG ATCC; procedure, shortened: as §1
[19] = Cytotoxicity against human U87MG cells assessed as reduction in cell viability measured up to 20 uM after 24 hrs by MTT assay in presence of TRAIL; assay type: functional, U-87MG ATCC
Procedure, shortened: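 MTT viability. 3–5 × 10^3 cells/well, treated the next day with TRAIL 100 ng/mL plus increasing morusin concentrations for 24 h. 1 mg/mL MTT for 2 h at 37 °C, lysis overnight, OD 570 nm. Living-cell fractions were used for combination index analysis. Mean ± SD, at least three independent experiments.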

U-87 MG [20] = experiment: Effect on cIAP1 expression in human U87MG cells at 12 to 25 uM after 24 hrs by Western blot analysis; assay type: functional, cell-based; conditions: U-87MG ATCC; procedure, shortened: as §6
[21] = Reduction of EGFR expression in human LN18 cells at 25 uM after 24 hrs by Western blot analysis; assay type: functional, cell-based; conditions: LN-18; procedure, shortened: as §3
[22] = Reduction of survivin expression in human U87MG cells at 25 uM by Western blot analysis; assay type: functional, cell-based; conditions: U-87MG ATCC, TDE = time-dependent effect; procedure, shortened: as §7
LN-18 [23] = experiment: Effect on DR4 expression in human LN18 cells upto 25 uM after 24 hrs by Western blot analysis; assay type: functional, cell-based; procedure, shortened: as §1
U-87 MG [24] = experiment: Effect on DR4 expression in human U87MG cells upto 25 uM after 24 hrs by Western blot analysis; assay type: functional, cell-based; conditions: U-87MG ATCC; procedure, shortened: as §1

Chain of Signal transducer and activator of transcription 3 (Homo sapiens) (P40763 whole entry): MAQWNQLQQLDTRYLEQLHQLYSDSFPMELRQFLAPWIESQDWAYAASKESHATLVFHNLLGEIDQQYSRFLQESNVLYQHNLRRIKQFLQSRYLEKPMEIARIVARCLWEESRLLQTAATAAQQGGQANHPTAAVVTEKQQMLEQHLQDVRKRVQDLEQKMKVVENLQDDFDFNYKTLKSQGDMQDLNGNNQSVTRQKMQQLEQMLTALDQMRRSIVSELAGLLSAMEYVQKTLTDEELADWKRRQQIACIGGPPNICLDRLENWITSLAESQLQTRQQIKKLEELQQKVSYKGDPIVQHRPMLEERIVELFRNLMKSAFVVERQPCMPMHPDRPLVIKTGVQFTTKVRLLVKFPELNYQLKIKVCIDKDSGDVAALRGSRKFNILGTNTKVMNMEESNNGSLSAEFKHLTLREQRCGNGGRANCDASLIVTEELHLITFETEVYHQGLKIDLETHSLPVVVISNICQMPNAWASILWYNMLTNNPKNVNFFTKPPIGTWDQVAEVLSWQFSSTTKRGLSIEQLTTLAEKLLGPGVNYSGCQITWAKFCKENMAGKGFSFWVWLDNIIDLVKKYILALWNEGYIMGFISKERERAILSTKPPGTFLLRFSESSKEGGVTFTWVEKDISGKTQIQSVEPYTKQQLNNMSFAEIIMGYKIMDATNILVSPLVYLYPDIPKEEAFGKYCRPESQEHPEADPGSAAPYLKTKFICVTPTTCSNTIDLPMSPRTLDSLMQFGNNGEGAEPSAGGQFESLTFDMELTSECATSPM
Chain of Epidermal growth factor receptor (Homo sapiens) (P00533 whole entry): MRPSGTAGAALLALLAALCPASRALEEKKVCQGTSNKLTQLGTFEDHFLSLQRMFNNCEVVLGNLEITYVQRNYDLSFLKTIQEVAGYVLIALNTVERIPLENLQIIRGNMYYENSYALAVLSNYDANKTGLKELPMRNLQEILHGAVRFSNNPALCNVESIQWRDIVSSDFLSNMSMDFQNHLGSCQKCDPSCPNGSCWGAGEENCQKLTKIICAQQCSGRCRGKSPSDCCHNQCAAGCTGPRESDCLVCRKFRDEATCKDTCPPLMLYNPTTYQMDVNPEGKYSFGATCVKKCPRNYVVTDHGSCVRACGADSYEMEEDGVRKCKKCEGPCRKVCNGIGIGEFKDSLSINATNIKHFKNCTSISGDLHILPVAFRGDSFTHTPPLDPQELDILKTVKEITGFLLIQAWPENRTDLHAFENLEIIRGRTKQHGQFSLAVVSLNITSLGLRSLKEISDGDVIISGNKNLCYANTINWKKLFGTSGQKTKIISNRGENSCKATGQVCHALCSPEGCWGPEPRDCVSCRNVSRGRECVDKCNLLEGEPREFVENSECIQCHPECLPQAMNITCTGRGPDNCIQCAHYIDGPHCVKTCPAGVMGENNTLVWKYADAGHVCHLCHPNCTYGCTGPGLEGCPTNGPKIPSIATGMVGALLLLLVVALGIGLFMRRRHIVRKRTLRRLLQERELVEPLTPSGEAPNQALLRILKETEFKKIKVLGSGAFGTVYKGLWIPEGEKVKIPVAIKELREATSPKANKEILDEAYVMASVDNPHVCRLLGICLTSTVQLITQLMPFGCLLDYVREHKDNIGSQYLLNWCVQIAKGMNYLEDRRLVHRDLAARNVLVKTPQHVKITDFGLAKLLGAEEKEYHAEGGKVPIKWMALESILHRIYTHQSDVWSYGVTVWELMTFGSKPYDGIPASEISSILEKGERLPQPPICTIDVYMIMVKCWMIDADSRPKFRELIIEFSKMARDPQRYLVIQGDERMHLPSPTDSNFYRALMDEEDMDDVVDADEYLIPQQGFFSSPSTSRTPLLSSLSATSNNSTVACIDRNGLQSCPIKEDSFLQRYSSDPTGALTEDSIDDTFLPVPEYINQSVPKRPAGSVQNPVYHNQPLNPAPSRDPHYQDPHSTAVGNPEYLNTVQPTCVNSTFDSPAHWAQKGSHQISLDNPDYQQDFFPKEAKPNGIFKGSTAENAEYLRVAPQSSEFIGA

With `CC(C)=CCc1c(-c2ccc(O)cc2O)oc2c3c(cc(O)c2c1=O)OC(C)(C)C=C3` [MORUSIN] the Activity [1] was “tde”, the Activity (LN-18 [2]) was “Dose-dependent effect” and the Activity (U373 MG [3]) was “inactive”. For the same molecule, the Activity [4] was “Active”, the Activity (U-87 MG [5]) was “inactive” and the Activity (LN-18 [6]) was “inactive”. For the same molecule, the Activity [7] was 10%, the Activity (U-87 MG [8]) was “Active” and the Activity (U-87 MG [9]) was “Active”. For the same molecule, the Activity [10] was “Active”, the inhibition [11] was “Active” and the Activity [12] was “Dose-dependent effect”. For the same molecule, the Activity (T98G [13]) was “Active”, the Activity (U373 MG [14]) was “inactive” and the inhibition [15] was “tde”. The Activity (U-251) was “Dose-dependent effect”, the inhibition [16] was “Active” and the Activity (T98G [17]) was “Active”. The Activity (U-87 MG [18]) was “Dose-dependent effect”, the CI [19] was less than 0.8 and the Activity (U-87 MG [20]) was “inactive”. The Activity [21] was “Active”, the inhibition [22] was “tde” and the Activity (LN-18 [23]) was “inactive”. For the same molecule, the Activity (U-87 MG [24]) was “inactive”.
